We go through 73 compounds from ChEMBL document CHEMBL4513216, “Probing the Open Global Health Chemical Diversity Library for Multistage-Active Starting Points for Next-Generation Antimalarials” (ACS Infect Dis, 2020).

The nature of the data set: Toxicity liver stage against HepG2, at 10uM. Type of data set: cell-based. More on the design: test concentration 10 uM, cell line HepG2-A16-CD81EGFP. As to conditions: human, HepG2-A16-CD81EGFP cells; read-out: INHIBITION
The essentials:
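Uninfected HepG2-A16-CD81EGFP cells, 3 × 10^3 per well, 1536-well, plated on prespotted compound at 10 μM final, parasite-free screening media added to match infected plates; puromycin 10 μM positive, DMSO 0.5% negative; run in parallel with 48 h PbLuc assay at 37 °C, 5% CO2; viability by CellTiter-Glo luminescence, normalized to controls.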
For `Cc1ccc(CN2CCCC3(CCCC(=O)N3C)C2)s1` (stereo not drawn), the cytotoxicity at 10 µM was -110%. On to `CN(C)C[C@]12COC[C@H]1CN(Cc1ccc3ccccc3n1)C2`, for which the cytotoxicity at 10 µM was 6.77%. Take `Cc1ncsc1CN1C[C@H]2OCC[C@H]2[C@H](C(=O)NCC2CC2)C1`: the cytotoxicity at 10 µM is 5.6%. For the compound `Cc1cc(C(=O)O)c2c(Br)cccc2n1`, the cytotoxicity at 10 µM is -0.575%.

For the compound `Cc1cc(-c2cnc(NC3CCCC3)nc2-c2ccc(C)o2)on1`, the cytotoxicity at 10 µM was -22.4%. With `Cc1noc(CCCC(=O)N2CCCCC2CNS(C)(=O)=O)n1` (stereo not drawn), the cytotoxicity at 10 µM was -0.88%. `COc1ccc(C(=O)NCCCNc2ncccn2)c(OC)c1`: the cytotoxicity at 10 µM is -7.4%.

For the compound `CN1CCN(CCNC(=O)c2sccc2C2CC2)CC1`, the cytotoxicity at 10 µM was -149%. As for `COc1cccn(CC(=O)N(C)CCOc2cc(C)cc(C)c2)c1=O`, the figure is -10.6%.

As to `CS(=O)(=O)Cc1ccccc1NCc1cc(Cl)ccc1Cl`, the cytotoxicity at 10 µM came out at 7.67%. For the compound `CC1(C)CN(C(CNS(C)(=O)=O)c2ccc(Cl)cc2)CCO1` (stereo not drawn), the cytotoxicity at 10 µM amounted to 9.12%. With `Cc1ccc(N2CCCN(C(=O)C3(C#N)CCCCC3)CC2)nn1`, the cytotoxicity at 10 µM was -7.7%. As for `COCCn1ccc(NCc2cc3cc(F)ccc3o2)n1`, the figure is -8.78%; as for `CN(C)Cc1nn(C)c2c1CN(S(=O)(=O)c1ccccc1F)C2`, 5.6%. As for `Cn1cc(NS(=O)(=O)CC2CCCCO2)cn1` (stereo not drawn), the figure is -5.41%; as for `CC(C)NC(=O)N1CCC2(C1)CN(c1ccsc1)C(=O)CN2C` (stereo not drawn), 1.18%. As for `Cc1cc(C2CCCN(Cc3ncc(C(C)C)o3)C2)n[nH]1` (stereo not drawn), the figure is 4.29%; as for `c1cc(-c2ccc(CN3CCCC4(CCNC4)C3)s2)[nH]n1` (stereo not drawn), -152%. As for `CC(=O)N1CCCC(c2cnc(-c3c(C)nn(C)c3C)cn2)C1` (stereo not drawn), the cytotoxicity at 10 µM came out at 1.95%.

Turning to `CC(=O)NCC(=O)N1CCC2(CC1)NC(=O)CC2c1cccnc1` (stereo not drawn), the cytotoxicity at 10 µM is -72.5%. Regarding `Cc1cnn(C2CN(Cc3noc(C4CC4)n3)C2)c1`, the cytotoxicity at 10 µM was determined as 4.34%. Consider `Cc1ccccc1CN1CCCC1c1cncc(Nc2nncs2)n1` (stereo not drawn), for which the cytotoxicity at 10 µM is 1.66%. As to `Cc1noc(C)c1CN(C)C(=O)NC(C)c1cccs1` (stereo not drawn), the cytotoxicity at 10 µM was 1.41%. For the compound `Cc1cccc(CN2CCOCC3(CCN(C4CCOCC4)C3)C2)c1` (stereo not drawn), the cytotoxicity at 10 µM was -0.819%. Turning to `CC(=O)Nc1ccc(CNCC(O)c2ccc(Cl)cc2)cc1` (stereo not drawn), the cytotoxicity at 10 µM was -8.74%. With `CC(CNCc1ccc(F)cc1)Oc1ccccn1` (stereo not drawn), the cytotoxicity at 10 µM is 6.97%. As for `Cn1cc(CN2CCOC[C@H]2c2nc(C(C)(C)C)co2)c2ccccc21`, the figure is 1.21%; as for `Cc1ccc(CN(CC(=O)NC2CCOCC2)c2ccc(F)cc2)o1`, 1.55%; as for `CC(C)NC(=O)C(c1ccccc1)N1CCn2c(nnc2C2CC2)C1` (stereo not drawn), -3.3%. As for `CCCc1ccc(S(=O)(=O)NC(=O)CCc2cscn2)cc1`, the figure is 1.12%; as for `Cc1ncoc1C(=O)N1CCOC(CC2CCCCC2)C1` (stereo not drawn), -1.33%. As for `CC(C)c1cc(C(=O)N2CCCC3(CCNC3)C2)no1` (stereo not drawn), the figure is 5.28%.

As to `Cc1ccc(C(=O)Nc2cc(C(N)=O)ccc2N2CCCCC2)cc1F`, the cytotoxicity at 10 µM amounted to 2.13%. As for `CS(=O)(=O)NC1CCCN(C(=O)COCc2ccccc2)C1` (stereo not drawn), the figure is -5.28%; as for `O=C(COc1ccc2c(c1)CCC2)N1CCCC1c1ccc[nH]1` (stereo not drawn), 6.54%. As for `COc1ccc(NC(=O)Cn2c(=O)nc(N)c3cc(C)sc32)cc1`, the figure is 2.31%; as for `COCCOCCCNC(=O)c1cc(Cl)cc2cccnc12`, 32.6%. For `CCc1ccc(C(=O)N2CCN(CCS(C)(=O)=O)CC2)o1`, the cytotoxicity at 10 µM is -8.03%.

For `CN(CCO)Cc1nnc(C2CCN(C(=O)C(C)(C)C)CC2)n1C`, the cytotoxicity at 10 µM was determined as 22.6%. As for `CCCn1nccc1NC(=O)CN1CCCC1c1cccn1C` (stereo not drawn), the cytotoxicity at 10 µM was -5.76%.

As to `CN(C)CCN1CCOCC2(CCCN(C(=O)Cc3ccccc3)C2)C1` (stereo not drawn), the cytotoxicity at 10 µM was 2.14%. As for `Cc1ccc(C(=O)N2CCC(Oc3ccccc3)CC2)c(=O)[nH]1`, the figure is -1.01%. As for `O=C(NC1CCCCC1)N1CCn2c(nnc2C2CCCN2)C1` (stereo not drawn), the figure is 0.336%; as for `Cc1n[nH]cc1CNC(=O)Nc1cccc(OCC(F)(F)F)c1`, 8.64%. For `CN(C(=O)NCc1ccsc1)C1CCN(c2ccccc2)C1=O` (stereo not drawn), the cytotoxicity at 10 µM was -5.63%. As for `Cc1cc(CN2CCN(C(=O)NCc3cccs3)CC2)no1`, the figure is -11.6%; as for `CCCc1nc(C)c(CNc2nc(C)nc3onc(C)c23)s1`, 1.6%. Take `CN(CCCNC(=O)C1CCc2cn[nH]c2C1)c1ccccc1` (stereo not drawn): the cytotoxicity at 10 µM was -5.19%.

`Cc1nc(NCCSc2cnn[nH]2)c2c(C)noc2n1`: the cytotoxicity at 10 µM was -3.21%. As for `Cc1nc(CN2CCCC(NCc3ccc(Cl)s3)C2)no1` (stereo not drawn), the figure is -3.18%; as for `Cc1cc(C(=O)NC2CCc3c(ccc(=O)n3CCN(C)C)C2)no1` (stereo not drawn), -0.58%; as for `COCCN1CCN(CC(=O)N(C)Cc2ccccc2)CC1C` (stereo not drawn), -144%. As for `CN(Cc1nccn1C)C(CO)c1cccc(Br)c1` (stereo not drawn), the figure is -1.29%; as for `CCn1ncc2[nH]c(-c3ccc(OC)c(COC)c3)nc21`, 6.34%. As for `CCc1ncc(CN[C@@H]2CCCN(C(C)=O)[C@H]2c2ccc(C)s2)cn1`, the figure is -26.2%; as for `Nc1nnc(CCCNc2ncnc3c2CCN(C(=O)C2CC2)C3)s1`, -3.94%.

Consider `Fc1ccc(C2(c3noc(CCN4CCCCO4)n3)CCOC2)cc1` (stereo not drawn), for which the cytotoxicity at 10 µM is -1.54%. As for `Cc1nc(=O)c2ccccc2n1C1=CCN(CC(=O)NC(C)C)CC1`, the figure is -7.99%. As to `CCC(CO)NC(=O)NCc1cc(C#N)ccc1F` (stereo not drawn), the cytotoxicity at 10 µM was -1.22%. For the compound `CCn1cc(CNc2ccc(F)c(F)c2)cn1`, the cytotoxicity at 10 µM is -0.0638%.

Take `CC(C)c1nccn1CCCNC(=O)c1ccc(-c2cncnc2)nc1`: the cytotoxicity at 10 µM stood at 16.1%. As for `CCc1noc(CNc2cc(F)ccc2OCC2CCCO2)n1` (stereo not drawn), the figure is -3.27%; as for `COCC(=O)N1CCC(c2cc(-c3ccc(OC)cc3)n[nH]2)C1` (stereo not drawn), -10.3%; as for `CCn1ccnc1CN1CCCN(C(=O)Cn2nc(C)cc2C)CC1`, -0.505%. On to `COc1cccc(CNC(=O)c2ccccc2-n2cc(CN)cn2)c1`, for which the cytotoxicity at 10 µM is -21%. On to `Fc1ccc(C2(CNC3=NCCCN3)CCC2)cc1`, for which the cytotoxicity at 10 µM turned out to be 7.2%.

As to `O=C(NCc1ccco1)N1CCCCC1c1nc(C2CC2)no1` (stereo not drawn), the cytotoxicity at 10 µM is -7.86%. As for `CCCSCC(=O)N1CCCC(CO)(CCC)C1` (stereo not drawn), the figure is 4.86%; as for `CN1CC(=O)N(C2CCCNC2)Cc2c(NC3CCC3)ncnc21` (stereo not drawn), 3.96%; as for `CC(SCCNS(=O)(=O)c1cnn(C)c1)c1cccs1` (stereo not drawn), 12.9%. As for `CCn1cnc(NC(=O)N2CCCC(c3ccccc3)CC2)n1` (stereo not drawn), the figure is 2.7%; as for `CCOC1CCN(C(=O)NCCc2ccn(-c3ccccc3)n2)CC1`, -0.088%. `Cc1noc(-c2ccnc(Oc3ccc(CN4CCCC4)cc3C)c2)n1`: the cytotoxicity at 10 µM turned out to be 51.4%.
